Assay results as given in ChEMBL document CHEMBL1142010, “Synthesis and in vitro antitrypanosomal activity of novel Nifurtimox analogues” (2005).

Assays:
Format in all cases: functional
Trypanosoma cruzi [1] = assay: Percent of growth inhibition of Trypanosoma cruzi (Y strain) epimastigote forms at compound concentration of 10 mg/mL after incubation for 48 hr; design: inhibition: dose or concentration left out as unconfirmed
Trypanosoma cruzi [2] = assay: Percent of growth inhibition of Trypanosoma cruzi (Y strain) epimastigote forms at compound concentration of 10 mg/mL after incubation for 72 hr; design: inhibition: dose or concentration left out as unconfirmed
Trypanosoma cruzi [3] = assay: Percent of growth inhibition of Trypanosoma cruzi (Y strain) epimastigote forms at compound concentration of 1 mg/mL after incubation for 48 hr; design: inhibition: dose or concentration left out as unconfirmed
Trypanosoma cruzi [4] = assay: Percent of growth inhibition of Trypanosoma cruzi (Y strain) epimastigote forms at compound concentration of 10 mg/mL after incubation for 24 hr; design: inhibition: dose or concentration left out as unconfirmed
Trypanosoma cruzi [5] = assay: Percent of growth inhibition of Trypanosoma cruzi (Y strain) epimastigote forms at compound concentration of 100 mg/mL after incubation for 24 hr; design: inhibition: dose or concentration left out as unconfirmed
Trypanosoma cruzi [6] = assay: Percent of growth inhibition of Trypanosoma cruzi (Y strain) epimastigote forms at compound concentration of 1 mg/mL after incubation for 72 hr; design: inhibition: dose or concentration left out as unconfirmed
Trypanosoma cruzi [7] = assay: Percent of growth inhibition of Trypanosoma cruzi (Y strain) epimastigote forms at compound concentration of 1 mg/mL after incubation for 24 hr
Outline: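 Y-strain epimastigotes were grown at 28 °C in LIT medium with 10% heat-inactivated (56°, 30 min) fetal calf serum. Log-phase parasites, started at 2 × 10⁶/mL, were exposed to compound in DMSO (1% final). Growth and viability were read every 24 h by inverted microscopy, absorbance at 580 nm and Neubauer counts, in triplicate. Growth inhibition % is the mean of three experiments.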

Trypanosoma cruzi [8] = assay: Percent of growth inhibition of Trypanosoma cruzi (Y strain) epimastigote forms at compound concentration of 10 mg/mL after incubation for 98 hr; design: inhibition: dose or concentration left out as unconfirmed

SMILES	inhibition (Trypanosoma cruzi [1]) [%]	inhibition (Trypanosoma cruzi [2]) [%]	inhibition (Trypanosoma cruzi [3]) [%]	inhibition (Trypanosoma cruzi [4]) [%]	inhibition (Trypanosoma cruzi [5]) [%]	inhibition (Trypanosoma cruzi [6]) [%]	inhibition at 1000 µg/mL (Trypanosoma cruzi [7]) [%]	inhibition (Trypanosoma cruzi [8]) [%]	inhibition at 10000 µg/mL (Trypanosoma cruzi [1]) [%]	inhibition at 10000 µg/mL (Trypanosoma cruzi [2]) [%]	inhibition at 1000 µg/mL (Trypanosoma cruzi [3]) [%]	inhibition at 10000 µg/mL (Trypanosoma cruzi [4]) [%]	inhibition at 100000 µg/mL (Trypanosoma cruzi [5]) [%]	inhibition at 1000 µg/mL (Trypanosoma cruzi [6]) [%]	inhibition at 10000 µg/mL (Trypanosoma cruzi [8]) [%]
O=C(/C=C/c1cccs1)NCc1ccccc1	22.5	19.6	15	17.4	39.1	10.7	17.4	13.2							
O=C(/C=C/c1ccc([N+](=O)[O-])o1)Nc1nc2c(Cl)cccc2s1	42.5	50	22.5	21.7	100	23.2	26.1	50							
O=C(/C=C/c1ccc([N+](=O)[O-])o1)NCc1ccccc1	100	100	65	100	100	71.4	47.8	100							
CC(C)CNC(=O)/C=C/c1ccc([N+](=O)[O-])o1	100	100	65	100	100	69.6	47.8	100							
O=C(/C=C/c1ccc([N+](=O)[O-])o1)NCc1ccc2c(c1)OCO2	100	100	67.5	100	100	71.4	52.2	100							
O=C(/C=C/c1ccc([N+](=O)[O-])o1)NCc1ccc(Cl)cc1	100	100	60	100	100	67.8	39.1								
O=C(/C=C/c1ccc([N+](=O)[O-])s1)NCc1ccccc1	47.5	53.6		30.4	100	25	26.1	55.9							
O=C(/C=C/c1ccco1)NCc1ccccc1	32.5	28.6	5	21.7	39.1	5.36	8.7	19.1							
C[S+](C)[O-] [DIMETHYL SULFOXIDE]	0	0	0	0	0	0	0	0							
CC1CS(=O)(=O)CCN1/N=C/c1ccc([N+](=O)[O-])o1 (stereo not drawn) [NIFURTIMOX]							17.4		100	100	20	100	100	19.6	100
